KCNQ1 block: human KCNQ1 channel inhibition; CHO-K1 KCNQ1, FluxOR thallium flux fluorescence; stronger effect = higher value; AID 2642; 1.3% of 310,000 active; P51787; B-score at 10 µM;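 active = compounds whose thallium flux B-score, printed positive for inhibition, exceeds three library SD while starting fluorescence stays within three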;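 note: channel opened by potassium depolarization with thallium stimulus after 20 min compound exposure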
KCC2 mod: KCC2 (human) Cl- transport modulation | Q9H2X9 | KCC2 cells, thallium flux FluoZin-2 fluorescence | B-score of Tl+ flux slope (higher = more flux/activation; lower = inhibition) at 10 µM | 2.2% of 190,000 active | AID 1456;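 active = thallium flux slope and its plate-corrected score both differing from the plate sample mean at a set confidence after two filtering rounds, in either direction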;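 note: slope of fluorescence scaled to starting intensity during 10 to 20 s after thallium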
KCNK9 block: human KCNK9 channel inhibition; 1.2% of 310,000 active; Q9NPC2; AID 488922; B-score at 10 µM; HEK293 KCNK9, FluxOR thallium flux fluorescence; stronger effect = lower value;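 active = ratio B-score over 3 SD below the library mean, with starting fluorescence within 5 SD of its mean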;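 note: negative B-score means less thallium flux so channel inhibition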
Target sequence (Q9NPC2 whole entry, looked up): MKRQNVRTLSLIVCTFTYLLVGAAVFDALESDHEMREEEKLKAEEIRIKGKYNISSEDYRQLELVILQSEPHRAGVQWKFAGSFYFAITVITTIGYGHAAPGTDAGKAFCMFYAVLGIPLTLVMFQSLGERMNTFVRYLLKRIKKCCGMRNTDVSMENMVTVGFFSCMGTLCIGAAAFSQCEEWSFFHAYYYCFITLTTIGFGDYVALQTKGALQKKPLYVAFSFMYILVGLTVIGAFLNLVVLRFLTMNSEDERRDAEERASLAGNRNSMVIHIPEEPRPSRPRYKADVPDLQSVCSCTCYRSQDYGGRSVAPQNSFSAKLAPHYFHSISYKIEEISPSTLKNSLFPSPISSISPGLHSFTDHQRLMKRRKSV
KCNQ1 act: potentiates or activates the human KCNQ1 potassium channel; P51787; CHO-K1 KCNQ1, thallium flux FluxOR fluorescence; stronger effect = higher value; B-score at 10 µM; 0.35% of 310,000 active;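 active = fluorescence ratio B-score, a plate-corrected score, at least three library SD, with initial intensity B-score within 5 SD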
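assay system = KCNQ1-transfected CHO-K1 cells | medium = assay buffer with matched DMSO | probe or stimulus = depolarizing K+/Tl+ stimulus, K2SO4 and Tl2SO4 each 12.5 mM in 5x stock | dosing = single dose | incubation = dye 90 min, compound 20 min, room temperature | detection = kinetic FluxOR fluorescence, 10 s baseline plus 110 s post-stimulus | evaluation = ratio B score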
KCNK3 block: human KCNK3 channel inhibition, primary screen. CHO-KCNK3 thallium flux, FluxOR fluorescence; stronger effect = lower value. 0.84% of 340,000 active. B-score at 10 µM. AID 602410. O14649;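 active = B-score under library mean minus 4 SD, starting fluorescence ratio at most library mean plus 5 SD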;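 note: more negative B-score means stronger inhibition of thallium flux through KCNK3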
Target sequence (O14649 whole entry, looked up): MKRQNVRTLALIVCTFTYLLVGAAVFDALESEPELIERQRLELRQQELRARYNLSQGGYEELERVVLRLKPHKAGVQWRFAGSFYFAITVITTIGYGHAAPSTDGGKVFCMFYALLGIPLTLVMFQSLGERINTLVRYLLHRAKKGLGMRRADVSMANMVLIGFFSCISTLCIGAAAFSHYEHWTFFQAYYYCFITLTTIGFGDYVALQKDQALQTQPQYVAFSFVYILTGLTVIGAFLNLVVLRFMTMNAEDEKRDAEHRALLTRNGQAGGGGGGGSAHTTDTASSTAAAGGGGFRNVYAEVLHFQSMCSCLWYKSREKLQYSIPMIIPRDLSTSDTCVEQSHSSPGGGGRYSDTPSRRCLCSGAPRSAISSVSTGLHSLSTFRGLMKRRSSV
hERG rescue: hERG (human) protection from proarrhythmic block. Q12809. 0.51% of 310,000 active. AID 1511. activation (rescue from dofetilide block), less the hit threshold, % at 10 µM. CHO-hERG, FluxOR thallium flux, dofetilide IC70 present;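 active = activation above the mean of controls blocked by dofetilide plus 5 SD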;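 note: thallium influx through hERG after potassium depolarization seen as dye fluorescence rise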
KCC2 sec1: KCC2 (human) modulation, secondary assay. shares compounds with KCC2 mod. HEK293-KCC2, thallium flux, FluoZin2 fluorescence; stronger effect = higher value. normalised thallium flux (F/F0 slope) at 10 µM. 15% of 3,700 active. AID 1713;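 active = thallium flux slope above the same plate's solvent-only control mean plus 3 SD; inconclusive = the two replicate wells disagree; inactive = no significant difference from solvent-only control wells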
KCC2 bumet counter: thallium flux persisting under bumetanide in KCC2 cells, counter-screen secondary assay; HEK293-KCC2 + bumetanide/ouabain, thallium flux FluoZin2; stronger effect = higher value; shares compounds with KCC2 mod; 49% of 3,700 active; normalized thallium flux at 10 µM; AID 1714;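 active = thallium entry rate above the same plate's blocked-transporter control wells by more than 3 SD; inconclusive = the two repeat wells disagree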;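 note: raw slope of fluorescence over initial fluorescence between 10 and 20 s after thallium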
KCC2 secondary2: confirmation of human KCC2 transport modulators. shares compounds with KCC2 mod. HEK293-KCC2, thallium flux FluoZin2 fluorescence; actives lie on both sides; F/F0 rise rate, 10–20 s post-thallium. normalized thallium flux at 10 µM. 23% of 3,700 active;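 active = thallium flux slope more than 3 SD above or below the plate's solvent-only control mean, mostly below; inconclusive = the two repeat wells disagreed; inactive = no significant shift from solvent-only controls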
HEK293 Tl flux: counter-screen for KCC2 modulators: effect in parental HEK293 cells. thallium flux FluoZin2, ouabain; baseline-ratio fluorescence slope, 10–20 s after thallium. AID 1716. thallium flux rate (normalised fluorescence) at 10 µM. 46% of 3,700 active. shares compounds with KCC2 mod;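 active = thallium flux rate significantly above the same plate's solvent-only control wells, beyond their mean plus 3 SD; inconclusive = the two replicate wells gave conflicting results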
KCC2 retest ouab: KCC2 (human) modulation, ouabain retest | shares compounds with KCC2 mod | HEK293-KCC2, thallium flux FluoZin2 fluorescence; bidirectional: low = inhibitor, high = activator | raw Tl+ flux slope (below DMSO = inhibition, above = activation) at 10 µM | 48% of 3,700 active | AID 1717;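 active = thallium flux slope beyond 3 SD from same-plate DMSO control mean in most replicates, usually higher, sometimes lower; inconclusive = repeat tests gave conflicting results; inactive = no significant difference from controls in most replicates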;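 note: slope of initial-normalized fluorescence between seconds 10 and 20 after thallium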
HEK counter2: parental HEK flux effect, counter-screen 2; shares compounds with KCC2 mod; HEK293 parental, thallium flux FluoZin-2 fluorescence slope; thallium flux slope at 10 µM; 33% of 3,700 active;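 active = thallium flux slope above the same plate's solvent-control mean plus 3 SD in both duplicate wells; inconclusive = duplicate wells that disagreed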;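 note: run without ouabain in cells lacking the KCC2 cotransporter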
A number is an active result; – = inactive; ? = inconclusive; · = no result shown. A selection: hits, their analogues and other compounds. The true share with any hit is near 4.1%.

SMILES	KCNQ1 block	KCC2 mod	KCNK9 block	KCNQ1 act	KCNK3 block	hERG rescue	KCC2 sec1	KCC2 bumet counter	KCC2 secondary2	HEK293 Tl flux	KCC2 retest ouab	HEK counter2
NC(=S)n1[nH]c(-c2ccc([N+](=O)[O-])cc2)c(N=Nc2ccc(O)cc2)c1=O	–	·	–	–	–	–	·	·	·	·	·	·
Cc1cc(C)c(NC(=S)NC(=O)c2c(Cl)c(C)nn2C)c([N+](=O)[O-])c1	–	42	–	–	–	–	0.019	0.16	?	0.047	0.061	0.016
O=c1c2ccccc2nc(-c2ccc(Cl)cc2Cl)n1O	–	5.7	–	–	–	–	0.012	0.02	–	0.012	0.029	–
COC(=O)C1CCC(=O)N1C(c1ccc(OC)cc1)c1cc(OC)c(OC)c(OC)c1 (stereo not given)	·	·	·	·	–	·	·	·	·	·	·	·
Cc1cccc(C)c1NC(=O)CNC(=O)CN1C(=O)NC2(CCc3ccccc32)C1=O (stereo not given)	·	·	·	·	–	·	·	·	·	·	·	·
O=C(Nc1cccc(-c2nc3ccccc3s2)c1)c1cc(=O)c2ccccc2o1	–	–	–	–	–	–	·	·	·	·	·	·
COc1ccc(N(CC(=O)N2CCC(Cc3ccccc3)CC2)S(C)(=O)=O)cc1	–	-5	–	–	–	–	–	–	?	0.0061	0.015	–
Cc1ccc(C#N)c(SCc2cc3c(cc2Cl)OCO3)n1	–	·	–	–	–	–	·	·	·	·	·	·
Nn1cnc2c(c1=O)C1(CCCCC1)Cc1ccccc1-2	–	–	–	–	–	–	·	·	·	·	·	·
Cc1cc(Br)ccc1OCC(=O)NNC(=O)Cc1ccccc1	–	–	–	–	–	–	·	·	·	·	·	·
Cn1c(Sc2ccc(C(F)(F)F)cc2[N+](=O)[O-])nnc1-c1ccccc1	–	-5.3	–	–	–	–	–	–	–	–	–	–
CC(C)Cc1csc(NC(=O)c2ccccc2Cl)c1C(=O)O	–	–	–	–	–	–	·	·	·	·	·	·
Cc1nn(Cc2c(F)c(F)c(F)c(F)c2F)c(C)c1NC(=O)c1ccc(COc2ccccc2Cl)o1	–	-6.4	–	–	–	–	–	–	–	–	0.015	–
COc1ccccc1NS(=O)(=O)c1cccc(C(=O)N2CCN(C(=O)c3ccco3)CC2)c1	·	·	·	·	–	·	·	·	·	·	·	·
COc1ccccc1C(CNC(=O)c1cccc(S(=O)(=O)Nc2ccc(C)cc2)c1)N1CCCC1 (stereo not given)	–	·	–	–	–	–	·	·	·	·	·	·
CCC(=O)c1ccc(OCC(=O)OCC(=O)Nc2cccc(S(=O)(=O)N3CCOCC3)c2)cc1	·	·	·	·	–	·	·	·	·	·	·	·
CC1=C(C(=O)OCc2ccccc2)C(c2ccccc2Cl)NC(=O)N1C (stereo not given)	–	·	–	–	–	–	·	·	·	·	·	·
S=c1nc2ccccc2c2nc(-c3ccccc3)[nH]n12	–	32	–	–	–	–	0.03	0.046	–	0.013	0.041	0.017
Cc1ccc(C(=O)N2CCC(Cc3ccccc3)CC2)cc1[N+](=O)[O-]	–	-5.7	–	–	–	–	–	?	–	–	0.014	–
CN1c2ccccc2C(O)=C(C(=S)Nc2ccc(Cl)cc2)S1(=O)=O	–	·	–	–	–	–	–	0.021	–	0.017	?	0.021
Cc1cc(=O)oc2cc(NC(=O)COc3ccccc3[N+](=O)[O-])ccc12	·	·	·	·	–	·	·	·	·	·	·	·
O=C(NCCc1ccccc1)c1nc2nc(-c3cccs3)cc(C(F)(F)F)n2n1	–	-2.5	–	–	–	–	–	–	–	–	–	–
COc1ccc2nc(NNC(=O)C3COc4ccccc4O3)sc2c1 (stereo not given)	–	5.07	–	–	–	–	–	0.0198	–	0.0109	?	–
CN(CC(=O)Nc1ccccc1C(F)(F)F)C(=O)c1ccc(N2C(=O)CCC2=O)cc1	–	·	–	–	–	–	·	·	·	·	·	·
S=c1[nH]nc(-c2ccc(Cl)cc2)n1/N=C/C=C/c1ccco1	–	30	–	–	–	–	0.016	0.11	–	0.036	0.038	0.015
SMILES	KCNQ1 block	KCC2 mod	KCNK9 block	KCNQ1 act	KCNK3 block	hERG rescue	KCC2 sec1	KCC2 bumet counter	KCC2 secondary2	HEK293 Tl flux	KCC2 retest ouab	HEK counter2
CCCNC(=O)CS(=O)(=O)c1ccccc1	–	·	–	–	–	–	·	·	·	·	·	·
COCCNC(C)C(=O)C12CC3CC(CC(C3)C1)C2 (stereo not given)	–	9	–	–	–	–	–	–	–	–	–	–
[O-]/[N+](=C\c1ccco1)c1ccc(Cl)cc1	–	·	–	–	–	–	·	·	·	·	·	·
CCOC(=O)c1c(-c2ccccc2)csc1NC(=O)c1nn(CC)cc1Br	–	–	–	–	–	–	·	·	·	·	·	·
COCCN(CCOC)S(=O)(=O)c1ccc(NC(=O)c2cnccn2)cc1	–	·	–	–	–	–	·	·	·	·	·	·
Cc1ccc(/C(O)=C2/C(=O)C(=O)N(CCN3CCOCC3)C2c2ccccn2)cc1 (stereo not given)	–	2.73	–	–	–	–	–	?	–	?	–	–
O=C(Nc1nnc(-c2ccccn2)o1)c1cccc(Cl)c1	–	10.8	–	–	–	–	–	0.0152	–	0.0215	0.0272	0.0219
Cc1nn2c(NCC(C)C)c3c(nc2c1-c1ccccc1)CCC3	–	9.49	–	–	–	–	–	–	–	–	–	–
S=c1[nH]nc(-c2ccco2)n1/N=C/C=C/c1ccccc1	–	7	–	–	–	–	–	0.033	–	0.016	–	0.018
NC(=O)N/N=C/c1cn(-c2ccccc2)nc1-c1cccnc1	–	–	–	–	·	–	·	·	·	·	·	·
CCc1ccc(NC(=S)N2CCC(NC(=O)c3ccccc3OC)CC2)cc1	–	·	–	–	–	–	·	·	·	·	·	·
Cc1cc(C)n(C(C)CC(=O)Nc2ccc3c(c2)OCCO3)n1 (stereo not given)	–	·	–	–	–	–	·	·	·	·	·	·
COCCNC(=O)c1cc(Br)ccc1Cl	–	-4.5	–	–	–	–	–	0.035	–	0.019	–	?
CC1(C(=O)OCC(=O)c2c[nH]c3ccccc23)CC1(Cl)Cl (stereo not given)	–	-2.48	–	–	–	–	–	–	–	–	0.0161	–
c1ccc(CSc2nnc(-c3ccccc3)c(-c3ccccc3)n2)cc1	–	·	–	–	–	–	·	·	·	·	·	·
Cc1cc(C(=O)CSc2nnc(Cc3ccccc3)o2)c(C)n1Cc1ccc2c(c1)OCO2	–	–	–	–	–	–	·	·	·	·	·	·

Screening results (PubChem)
